Data set [1] in a line: Cytotoxicity in human HepDE19 cells assessed as reduction in cell viability incubated for 5 days by CCK8 assay. Format: cell-based. Summed up:
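HepDE19 cells were grown in DMEM-F12 with 10% FBS, penicillin/streptomycin and 0.5 mg/mL G418, then seeded at 5 × 10^3 cells/well. Compound exposure lasted 5 days. Viability was read with CCK-8 after 2 h at 37 °C, measuring OD450 and OD630. CC50 was the concentration killing 50% of cells; duplicate runs.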

The nature of data set [2]: Induction of CYP3A4 gene expression in cryopreserved human hepatocytes assessed as increase in CYP3A4 mRNA level at 10 uM incubated for 24 hrs by qRT-PCR analysis relative to rifampicin. It is filed as ADME, cell-based. In short, it runs like this:
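Cryopreserved hepatocytes from one human donor were seeded at 1 × 10^6 cells/mL and cultured 24 h in serum-free Williams E. Compounds at 0.1, 1.0 and 10 µM (0.1% DMSO) were added in triplicate for 24 h, with vehicle wells as negative controls. Positive controls were omeprazole for CYP1A2, phenobarbital for CYP2B6 and rifampicin for CYP3A4. mRNA was measured by TaqMan qRT-PCR normalised to PPIA (2^-ΔΔCT) and expressed as % of the positive control.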

Structures are written as SMILES.

Data on nine compounds can be found in ChEMBL document CHEMBL4414644, “A New Approach of Mitigating CYP3A4 Induction Led to the Discovery of Potent Hepatitis B Virus (HBV) Capsid Inhibitor with Optimal ADMET Profiles” (J Med Chem, 2019).

What is called CC50 is the concentration at which the toxic effect on the cells reaches its halfway point.

As for `COC(=O)C1=C(CN2CCOC[C@H]2C(=O)O)NC(c2nccs2)=N[C@H]1c1ccc(Br)c(F)c1`, the CC50 at 120 h in data set [1] was found to be 76 µM. The Activity in data set [2] stood at 26%.
On the same counts, the results for `CCOC(=O)C1=C(CN2CCOC[C@H]2C(=O)O)NC(c2nccs2)=N[C@H]1c1ccc(F)cc1F` are greater than 100 µM and 135%.
The like results for `CCOC(=O)C1=C(CN2CCOC[C@H]2C(=O)O)NC(c2nccs2)=N[C@H]1c1ccc(C)c(F)c1` were, in that order, 85 µM and 40%.
The like results for `CCOC(=O)C1=C(CN2CCOC[C@H]2C(=O)O)NC(c2nccs2)=N[C@H]1c1ccc(Br)c(F)c1` were, in that order, 14 µM and 73%.
In the case of `CCOC(=O)C1=C(CN2CCOC[C@H]2C(=O)O)NC(c2nccs2)=N[C@H]1c1cc(F)c(F)c(F)c1`, in data set [1], the CC50 at 120 h is greater than 100 µM. The Activity in data set [2] came out at 72%.
On the same counts, the results for `COC(=O)C1=C(CN2CC(F)(F)C[C@H]2C(=O)O)NC(c2nccs2)=N[C@H]1c1ccc(F)c(F)c1` are 56 µM and 52%.
As for `CCOC(=O)C1=C(CN2CC(F)(F)C[C@H]2C(=O)O)NC(c2nccs2)=N[C@H]1c1ccc(F)cc1Cl`, in data set [1], the CC50 at 120 h was greater than 100 µM. The Activity in data set [2] is recorded as 123%.
As for `CCOC(=O)C1=C(CN2CCOC[C@H]2C(=O)O)NC(c2nccs2)=N[C@H]1c1ccc(F)c(F)c1`, the CC50 at 120 h in data set [1] is greater than 100 µM. Besides, the Activity in data set [2] turned out to be 41%.
On the same counts, the results for `CCOC(=O)C1=C(CN2CCOC[C@H]2C(=O)O)NC(c2nccs2)=N[C@H]1c1ccc(F)cc1Cl` are greater than 100 µM and 173%.
